Calls of active or inactive are those of the source. The calls are words filed in the database; no cut-off is given here. Starred links: 1 amine or outer side, 2 acyl side, 3 side chain; linkers in the order of their positions; H or OH if unused. Positions of bridges follow the written chain, without caps; N, C: chain ends. Non-standard residues stand in square brackets, D forms with d. Residues, ends and D or L forms follow the SMILES beside them. *: point of attachment. hTyr(3S-OH,4S-OH,3'-OSO3H) = N[C@H](C(=O)O)[C@H](O)[C@@H](O)c1ccc(O)c(OS(=O)(=O)O)c1; Orn(4R-OH,5R-OH) = O=C([C@H](C[C@@H](O)[C@@H](O)N[*:3])N[*:1])[*:2]; Pro(3S-OH,4S-Me) = C[C@H]1CN[C@H](C(=O)O)[C@H]1O; X1 = CCCCCOc1ccc(-c2cc(-c3ccc(C(=O)*)cc3)no2)cc1; Gln(3R-OH) = NC(=O)C[C@@H](O)[C@H](N)C(=O)O; Hyp = O=C(O)[C@@H]1C[C@@H](O)CN1
How the values were obtained:
[1] = test system: Aspergillus fumigatus; assay: Antifungal activity against Aspergillus fumigatus 293 by broth-microdilution; format: functional; conditions: read-out: MEC
Method in brief: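 Broth microdilution following CLSI (NCCLS) approved standard M38-A. Amphotericin B read as MIC; micafungin read as minimum effective concentration.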

[2] = test system: Aspergillus fumigatus; assay: Antifungal activity against Aspergillus fumigatus 293 by Etest; format: functional
Method in brief: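 Susceptibility of A. fumigatus 293 by Etest. Amphotericin B read as MIC; micafungin read as minimum effective concentration.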

[3] = test system: Aspergillus fumigatus; assay: Antifungal activity against Aspergillus fumigatus 293 infected in neutropenic BALB/c mouse lung assessed as log reduction in fungal burden at 20 mg/kg, ip administered as single dose 24 hrs before infection; format: functional; conditions: route intraperitoneal
Method in brief: (§1)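 Same neutropenic BALB/c intranasal-challenge model; single i.p. dose in D5W given 24 h pre-infection; D5W controls. Lungs from 10-20 mice/group taken at day +7, or earlier at moribund euthanasia. A. fumigatus DNA quantified by real-time PCR as conidial equivalents; reduction expressed as log10 of median versus control.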

[4] = test system: Aspergillus fumigatus; assay: Antifungal activity against Aspergillus fumigatus 293 infected in neutropenic BALB/c mouse assessed as mouse survival at 20 mg/kg, ip administered as single dose 24 hrs before infection measured after 7 days relative to untreated control; format: functional; conditions: route intraperitoneal
Method in brief: (§2)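 Female BALB/c mice, 8 weeks old, 18-22 g. Neutropenia by cyclophosphamide 150 mg/kg i.p. on days −4, −1 and +3, plus cortisone acetate 250 mg/kg i.p. on day −1. Under isoflurane, 2.5 × 10^6 conidia given intranasally. Drug diluted in D5W, given once i.p. 24 h pre-infection; D5W controls; n = 20/group. Morbidity monitored 7 days; log-rank test.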

[5] = test system: Aspergillus fumigatus; assay: Antifungal activity against Aspergillus fumigatus 293 infected in neutropenic BALB/c mouse lung assessed as log reduction in fungal burden at 5 mg/kg, ip administered as single dose 24 hrs before infection; format: functional; conditions: route intraperitoneal; method in brief: as §1
[6] = test system: Aspergillus fumigatus; assay: Antifungal activity against Aspergillus fumigatus 293 infected in neutropenic BALB/c mouse assessed as mouse survival at 5 mg/kg, ip administered as single dose 24 hrs prior to infection measured after 7 days relative to untreated control; format: functional; conditions: route intraperitoneal; method in brief: as §2
[7] = test system: Aspergillus fumigatus; assay: Antifungal activity against Aspergillus fumigatus 293 infected in neutropenic BALB/c mouse lung assessed as log reduction in fungal burden at 10 mg/kg, ip administered as single dose 24 hrs before infection; format: functional; conditions: route intraperitoneal; method in brief: as §1
[8] = test system: Aspergillus fumigatus; assay: Antifungal activity against Aspergillus fumigatus 293 infected in neutropenic BALB/c mouse lung assessed as swollen dysmorphic hyphal clusters at 20 mg/kg, ip administered as single dose 24 hrs before infection by light microscopy; format: functional, organism-based; design: dose 20 mg/kg
Method in brief: (§3)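 Repeat experiments in the neutropenic intranasal-challenge model, five mice per dose, single i.p. dose 24 h pre-infection. Day +7 lungs fixed in 10% formaldehyde and stained with Grocott methenamine silver. Hyphal morphology and density assessed by light microscopy at ×100 and ×400.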

[9] = test system: Aspergillus fumigatus; assay: Antifungal activity against Aspergillus fumigatus 293 infected in neutropenic BALB/c mouse lung assessed as swollen dysmorphic hyphal clusters at 10 mg/kg, ip administered as single dose 24 hrs before infection by light microscopy; format: functional, organism-based; design: dose 10 mg/kg; method in brief: as §3

Row | SMILES | minimal effective concentration [1] | MEC [2] | FC [3] | Activity [4] | FC [5] | Activity [6] | FC [7] | Activity [8] | Activity [9]
1 | C[C@@H]1[C@H](O)[C@@H](C)/C=C/C=C/C=C/C=C/C=C/C=C/C=C/[C@H](O[C@@H]2O[C@H](C)[C@@H](O)[C@H](N)[C@@H]2O)C[C@@H]2O[C@](O)(C[C@@H](O)C[C@@H](O)[C@H](O)CC[C@@H](O)C[C@@H](O)CC(=O)O[C@H]1C)C[C@H](O)[C@H]2C(=O)O [AMPHOTERICIN B] | 0.25 µg/mL | – | – | – | – | – | – | – | –
2 | CCCCCOc1ccc(-c2cc(-c3ccc(C(=O)N[C@H]4C[C@@H](O)[C@@H](O)NC(=O)[C@@H]5[C@@H](O)[C@@H](C)CN5C(=O)[C@H]([C@H](O)CC(N)=O)NC(=O)[C@H]([C@H](O)[C@@H](O)c5ccc(O)c(OS(=O)(=O)O)c5)NC(=O)[C@@H]5C[C@@H](O)CN5C(=O)[C@H]([C@@H](C)O)NC4=O)cc3)no2)cc1 [MICAFUNGIN] (X1-[Orn(4R-OH,5R-OH)]T[Hyp][hTyr(3S-OH,4S-OH,3'-OSO3H)][Gln(3R-OH)][Pro(3S-OH,4S-Me)]; lactam 1-C) | 0.25 µg/mL | 0.25 µg/mL | 0.7 | 55% | 1.3 | 55% | 1.3 | Active | Active

Source: ChEMBL document CHEMBL1275536, “Efficacy of single-dose liposomal amphotericin B or micafungin prophylaxis in a neutropenic murine model of invasive pulmonary aspergillosis” (2008)
